In ChEMBL document CHEMBL1122643, “Alpha-adrenoreceptor reagents. 2. Effects of modification of the 1,4-benzodioxan ring system on alpha-adrenoreceptor activity” (J Med Chem, 1984):
Calls of active or inactive are those of the source. The rule behind the calls is not given here.

Key:
[1] = target: T1, Alpha-2 adrenergic receptor (Mus musculus) (UniProt P30545+Q01338+Q01337); test: Ability to antagonize the inhibitory effect of clonidine on the mouse vas deferens is the presynaptic alpha-2 adrenergic receptor antagonist potency relative to idazoxan = 1.; type: functional, tissue-based
Summary of the method: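 Male adult mouse vasa deferentia (MFI >30 g), 0.5 g initial tension, Mg-free Krebs, 30 °C, 95% O2/5% CO2. Field stimulation at 0.1 Hz, 3-ms pulses, 100-140 V set to give ~100-mg twitch, recorded isometrically.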

[2] = Selectivity between pre- and post-synaptic sites of action.; type: functional
[3] = target: T2, Adrenergic receptor alpha-1 (Rattus norvegicus) (UniProt P15823+P23944+P43140); test: In vitro inhibition of the contractile effect of phenylephrine on the isolated rat anococcygeus; potency relative to idazoxan.; type: functional
[4] = target: T2, Adrenergic receptor alpha-1 (Rattus norvegicus); test: Agonism at Alpha-1 adrenoceptor determined in rat anococcygeus preparation; Inactive.; type: functional
Summary of the method: (§1)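 Isolated tissue agonist test, potency compared directly with the standard in the same experiment. Standard dose-response curves were run before and after the test compound's curve. Rat anococcygeus (male Sprague-Dawley, 200-250 g; Krebs, 30 °C, 95% O2/5% CO2) was compared with phenylephrine. Field-stimulated mouse vas deferens (0.1 Hz, Mg-free Krebs, 30 °C) was compared with clonidine.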

[5] = target: T1, Alpha-2 adrenergic receptor (Mus musculus); test: Presynaptic alpha-2 adrenergic receptor agonistic activity in mouse vas deferens relative to clonidine; type: functional, tissue-based; summary of the method: as §1
[6] = target: T1, Alpha-2 adrenergic receptor (Mus musculus); test: Presynaptic alpha-2 adrenergic receptor from mouse vas deferens agonistic activity relative to clonidine = 1.; type: functional, tissue-based; summary of the method: as §1
[7] = target: T2, Adrenergic receptor alpha-1 (Rattus norvegicus); test: Agonism in vitro at Alpha-1 adrenoceptor determined in rat anococcygeus preparation.; type: functional; summary of the method: as §1
[8] = target: T2, Adrenergic receptor alpha-1 (Rattus norvegicus); test: In vitro inhibition of the contractile effect of phenylephrine on the isolated rat anococcygeus; potency relative to idazoxan; Inactive.; type: functional
[9] = target: T3, Alpha-2 adrenergic receptor (Mus musculus, UniProt P30545+Q01338+Q01337); test: Alpha-2 adrenergic receptor […] in mouse vas deferens relative to clonidine; type: functional, tissue-based; summary of the method: as §1
T3 sequence (P30545 whole entry): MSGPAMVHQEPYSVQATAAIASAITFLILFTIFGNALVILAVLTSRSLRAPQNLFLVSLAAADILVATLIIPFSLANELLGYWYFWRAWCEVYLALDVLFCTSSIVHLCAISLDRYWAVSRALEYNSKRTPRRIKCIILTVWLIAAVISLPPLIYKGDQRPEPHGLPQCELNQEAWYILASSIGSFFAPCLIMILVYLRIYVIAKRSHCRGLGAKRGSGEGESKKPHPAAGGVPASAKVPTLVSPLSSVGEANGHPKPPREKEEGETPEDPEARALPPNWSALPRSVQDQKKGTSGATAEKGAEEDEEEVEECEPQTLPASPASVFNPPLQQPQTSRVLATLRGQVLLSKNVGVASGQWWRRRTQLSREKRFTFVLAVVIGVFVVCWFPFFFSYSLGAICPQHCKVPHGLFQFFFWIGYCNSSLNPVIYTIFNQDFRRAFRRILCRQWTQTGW
T3 sequence (Q01338 whole entry): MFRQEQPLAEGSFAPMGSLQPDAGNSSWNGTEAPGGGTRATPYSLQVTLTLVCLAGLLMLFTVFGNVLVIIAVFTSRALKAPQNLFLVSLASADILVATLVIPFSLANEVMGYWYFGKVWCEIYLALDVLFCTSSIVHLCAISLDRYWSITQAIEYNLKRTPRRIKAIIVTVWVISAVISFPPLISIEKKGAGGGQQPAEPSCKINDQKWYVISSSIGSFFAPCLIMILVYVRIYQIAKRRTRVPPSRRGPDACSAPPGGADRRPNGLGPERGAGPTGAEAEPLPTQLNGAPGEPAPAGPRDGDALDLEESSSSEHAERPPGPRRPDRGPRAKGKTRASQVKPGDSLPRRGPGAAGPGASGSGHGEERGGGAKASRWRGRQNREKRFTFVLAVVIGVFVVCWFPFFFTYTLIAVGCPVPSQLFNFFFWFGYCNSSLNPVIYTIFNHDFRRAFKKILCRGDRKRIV
T3 sequence (Q01337 whole entry): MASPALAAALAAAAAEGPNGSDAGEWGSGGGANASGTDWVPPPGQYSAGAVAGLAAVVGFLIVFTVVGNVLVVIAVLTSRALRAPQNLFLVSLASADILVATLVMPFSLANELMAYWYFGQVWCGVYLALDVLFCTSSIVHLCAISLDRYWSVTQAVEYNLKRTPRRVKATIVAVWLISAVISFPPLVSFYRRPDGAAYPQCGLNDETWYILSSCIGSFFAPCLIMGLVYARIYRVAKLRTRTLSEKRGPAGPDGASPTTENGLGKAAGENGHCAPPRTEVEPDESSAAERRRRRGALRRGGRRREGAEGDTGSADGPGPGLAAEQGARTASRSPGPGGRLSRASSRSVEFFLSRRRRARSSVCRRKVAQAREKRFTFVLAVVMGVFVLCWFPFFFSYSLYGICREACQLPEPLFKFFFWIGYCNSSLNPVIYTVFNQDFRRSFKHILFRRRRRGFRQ

| Compound | Antagonist potency [1] | Ratio [2] | Antagonist potency [3] | Agonist potency [4] | Agonist potency [5] | Agonist potency [6] | Agonist potency [7] | Antagonist potency [8] | pA2 [9] |
| --- | --- | --- | --- | --- | --- | --- | --- | --- | --- |
| c1ccc2c(c1)CC(C1=NCCN1)S2 (configuration not stated) | 0.1 | 0.14 | 0.69 | inactive | 0.001 |  |  |  |  |
| c1ccc2c(c1)CC(C1=NCCN1)CO2 (configuration not stated) | 0.01 | 0.01 | 1 | inactive |  | inactive |  |  |  |
| CC1(C2=NCCN2)Oc2ccccc2O1 | 0.001 | 0.1 | 0.01 |  |  | inactive | 0.05 |  |  |
| Fc1ccc2c(c1)CC(C1=NCCN1)O2 (configuration not stated) | 1.07 | 0.2 | 5.6 | inactive |  | inactive |  |  |  |
| Cc1ccc2c(c1)CC(C1=NCCN1)O2 (configuration not stated) | 1 | 0.44 | 2.25 | inactive |  | inactive |  |  |  |
| Cc1cc(C)c2c(c1)CC(C1=NCCN1)O2 (configuration not stated) | 0.3 |  |  |  |  | inactive | 0.03 | inactive |  |
| c1ccc2c(c1)CCC(C1=NCCN1)O2 (configuration not stated) | 0.01 | 0.01 | 1 | inactive |  | inactive |  |  |  |
| c1ccc2c(c1)OC(C1=NCCN1)O2 | 0.001 |  |  |  |  | inactive | 0.005 | inactive |  |
| Oc1ccc2c(c1)CC(C1=NCCN1)O2 (configuration not stated) | 0.02 |  |  |  | 0.02 |  | 0.25 | inactive |  |
| c1ccc2c(c1)OCCC(C1=NCCN1)O2 (configuration not stated) | 0.04 |  |  |  |  | inactive | < 0.0005 | inactive |  |
| Oc1ccc2c(c1)OC(C1=NCCN1)C2 (configuration not stated) | 0.04 |  |  |  | 0.02 |  | 1.5 | inactive |  |
| COc1ccc2c(c1)OC(C1=NCCN1)C2 (configuration not stated) | 0.07 | 0.2 | 0.35 | inactive |  | inactive |  |  |  |
| CC(=O)c1ccc2c(c1)CC(C1=NCCN1)O2 (configuration not stated) | 0.003 |  |  |  |  | inactive | 0.02 | inactive |  |
| Cl.Clc1cccc2c1OC(C1=NCCN1)C2 (configuration not stated) | 0.64 | 0.64 | 1 | inactive |  | inactive |  |  | 7.64 |
| Clc1cccc2c1CC(C1=NCCN1)O2 (configuration not stated) | 2 |  |  |  |  | inactive | 1 | inactive |  |
| Cc1cc2c(cc1C)OC(C1=NCCN1)C2 (configuration not stated) | 0.7 | 0.8 | 0.9 | inactive |  | inactive |  |  |  |
| Brc1ccc2c(c1)CC(C1=NCCN1)O2 (configuration not stated) | 0.2 |  |  |  | < 0.001 |  | 0.026 | inactive |  |
| Clc1ccc2c(c1Cl)OC(C1=NCCN1)C2 (configuration not stated) | 0.12 |  |  |  | 0.03 |  | 0.001 | inactive |  |
| CC1c2ccccc2OC1C1=NCCN1 (configuration not stated) | 0.03 | 0.3 | 0.1 | inactive |  | inactive |  |  |  |
| c1ccc2sc(C3=NCCN3)cc2c1 | 0.001 | 0.02 | 0.05 | inactive |  | inactive |  |  |  |
| Cc1cccc2c1OC(C1=NCCN1)C2.Cl (configuration not stated) | 1.6 | 2.4 | 0.67 | inactive |  | inactive |  |  | 8.22 |
| Clc1cc(Cl)c2c(c1)CC(C1=NCCN1)O2 (configuration not stated) | 0.06 |  |  |  | < 0.0001 |  | 0.14 | inactive |  |
| Cc1ccc2c(c1)OC(C1=NCCN1)C2 (configuration not stated) | 0.46 | 0.2 | 2.25 | inactive |  | inactive |  |  |  |
| Cc1cccc2c1CC(C1=NCCN1)O2 (configuration not stated) | 0.1 |  |  |  | 0.2 |  | 1.3 | inactive |  |
| c1ccc2oc(C3=NCCN3)cc2c1 | 0.01 |  |  |  | < 0.0003 |  | < 0.001 |  |  |
| Oc1cccc2c1OC(C1=NCCN1)C2 (configuration not stated) | 0.04 |  |  |  |  | inactive | 0.24 | inactive |  |
| Cc1ccc(C)c2c1CC(C1=NCCN1)O2 (configuration not stated) | 0.03 |  |  |  | 0.14 |  | 0.5 | inactive |  |
| COc1cccc2c1OC(C1=NCCN1)C2 (configuration not stated) | 0.07 |  |  |  |  | inactive | 0.3 | inactive |  |
| c1ccc(CCC2(C3=NCCN3)Cc3ccccc3O2)cc1 (configuration not stated) | 0.07 | 1 | 0.07 | inactive |  | inactive |  |  |  |
| Cl.c1ccc2c(c1)CC(C1=NCCN1)O2 (configuration not stated) | 1.7 | 10.6 | 0.16 |  |  | inactive | 0.01 |  | 8.35 |
